Data reported in ChEMBL document CHEMBL5252546, “Salutaxel, a Conjugate of Docetaxel and a Muramyl Dipeptide (MDP) Analogue, Acts as Multifunctional Prodrug That Inhibits Tumor Growth and Metastasis” (J Med Chem, 2018).
Calls of active or inactive are those of the source. No cut-off for these calls is given here.

Key:
4T1 [1] = experiment: Antitumor activity against mouse 4T1 cells implanted in BALB/c mouse assessed as decrease in tumor MMP2 expression level at 5.7 mg/kg,iv administrated once per week for 4 weeks by western blot assay; type: functional, organism-based
Procedure, shortened: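 4T1 cells injected into mammary fat pads of BALB/c mice. Saline vehicle or test article given iv once weekly for 4 weeks. Spleen, lung and tumor lysates immunoblotted for MMP2/MMP9 with β-actin as loading control. Bands averaged over five mice per group, representative of two independent experiments.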

4T1 [2] = experiment: Antitumor activity against mouse 4T1 cells implanted in BALB/c mouse assessed as decrease in serum TIMP-1 level at 5.7 mg/kg,iv administrated once per week for 4 weeks in presence of MDA-205 by ELISA; type: functional, organism-based
4T1 [3] = experiment: Antitumor activity against mouse 4T1 cells implanted in BALB/c mouse assessed as decrease in serum IL-6 level at 5.7 mg/kg,iv administrated once per week for 4 weeks by ELISA; type: functional, organism-based
[4] = MRT in mouse tumor implanted with mouse 4T1 cells at 10 mg/kg,iv measured upto 72 hrs; type: ADME, organism-based, Neoplasm
[5] = Drug metabolism in mouse hepatocytes assessed as MDA-205 metabolite formation at 20 uM incubated for 180 mins; type: ADME, cell-based, Hepatocyte; conditions: 3 h
[6] = Drug excretion in rat feces at 4 mg/kg,iv measured upto 72 hrs; type: ADME, organism-based; conditions: faeces, read-out: Drug excretion
[7] = Volume of distribution at steady state in male rat at 4 mg/kg,iv measured upto 24 hrs; type: ADME, organism-based; conditions: in vivo, read-out: Vdss
[8] = Half life in rat at 4 mg/kg,iv measured upto 24 hrs; type: ADME, organism-based; conditions: in vivo
[9] = AUC (0-infinity) in female rat at 8 mg/kg,iv measured upto 24 hrs; type: ADME, organism-based; set-up: dose 8 mg/kg, time < 24 hrs, route iv; conditions: in vivo
Procedure, shortened: (§1)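 Single iv dose: rats 2, 4 or 8 mg/kg by intravenous injection; Beagle dogs 1, 2 or 4 mg/kg by intravenous infusion. Plasma concentration–time data were analysed by sex and pooled. Reported parameters: Cmax, Tmax, AUC0−t, AUC0−∞, MRT0−∞, t1/2, CL, Vss, given as mean ± SD.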

[10] = AUC (0-t) in female rat at 4 mg/kg,iv measured upto 24 hrs; type: ADME, organism-based; set-up: time < 24 hrs, dose 4 mg/kg, route iv; conditions: in vivo; procedure, shortened: as §1
4T1 [11] = experiment: Antitumor activity against mouse 4T1 cells xenografted with BALB/c mouse assessed as inhibition of tumor growth at 20 mg/kg,iv administrated once per week for 4 weeks; type: functional; conditions: 4T1, 672 h
Procedure, shortened: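 4T1 cells injected into the mammary fat pad of BALB/c mice; iv saline vehicle or 5, 10 or 20 mg/kg once weekly for 4 weeks; body weight, tumour volume, tumour weight, lung metastatic nodule count and metastasis score recorded; n = 10, mean ± SEM, ANOVA and Student's t test.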

[12] = Toxicity in HaM/ICR mouse assessed as effect on motor coordination at 5 to 20 mg/kg,iv; type: organism-based; conditions: in vivo, dose 5-20 mg/kg
[13] = Prodrug conversion in mouse tumor implanted with mouse 4T1 cells assessed as AUC (0-t) of docetaxel at 4 mg/kg,iv measured upto 72 hrs; type: ADME, organism-based, Neoplasm; set-up: time < 72 hrs, dose 4 mg/kg, route iv; conditions: in vivo
[14] = Drug metabolism in mouse hepatocytes assessed as docetaxel metabolite formation at 20 uM incubated for 180 mins; type: ADME, cell-based, Hepatocyte; conditions: 3 h
NCI-H522 = experiment: Antiproliferative activity against human NCI-H522 cells assessed inhibition of cell growth incubated for 72 hrs by SRB assay; type: functional, cell-based; conditions: NCI-H522, 72 h
[15] = Clearance in female Beagle dog at 1 mg/kg,iv measured upto 24 hrs; type: ADME, organism-based, Canis lupus familiaris; conditions: in vivo
Procedure, shortened: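 Beagle dogs were given a single iv infusion at 1, 2 or 4 mg/kg. Plasma parent drug and released docetaxel were followed over time. Cmax, Tmax, AUC, MRT, t1/2, CL and Vss were reported by sex and for all dogs combined.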

[16] = Stability in mouse plasma assessed as compound remaining at 40 uM incubated for 6 hrs; type: ADME, cell-free
[17] = Clearance in rat at 2 mg/kg,iv measured upto 24 hrs; type: ADME, organism-based; conditions: in vivo
Procedure, shortened: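 Rats were given a single iv injection at 2, 4 or 8 mg/kg. Plasma parent drug and released docetaxel were followed over time. Cmax, Tmax, AUC, MRT, t1/2, CL and Vss were reported for males, females and all animals combined.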

[18] = Toxicity in BALB/c mouse xenografted with human MDA-MB-231 cells assessed as body weight loss at 10 mg/kg,iv administrated once per week for 3 weeks; type: organism-based; conditions: in vivo, 504 h
[19] = Acute toxicity in Beagle dog assessed as lethal dose at iv administration; type: organism-based, Canis lupus familiaris; conditions: in vivo
Procedure, shortened: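 Acute toxicity after a single intravenous administration. […] In dogs, an approximate lethal dose range was determined.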

[20] = Half life in mouse tumor implanted with mouse 4T1 cells at 10 mg/kg,iv measured upto 72 hrs; type: ADME, organism-based, Neoplasm
NCI-H1975 = experiment: Antitumor activity against human NCI-H1975 cells xenografted with BALB/c mouse assessed as inhibition of tumor growth at 10 mg/kg,iv administrated once per week for 3 weeks; type: functional, organism-based
Procedure, shortened: (§2)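 BALB/c nu/nu mice given subcutaneous human tumour cells in the right flank; dosing began at about 100–120 mm3 mean volume; iv once weekly for 3 weeks, with equimolar parent drug as positive control; tumour volume and weight measured; n = 8, mean ± SEM, ANOVA and Student's t test.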

[21] = Half life in female rat at 2 mg/kg,iv measured upto 24 hrs; type: ADME, organism-based; conditions: in vivo
COLO 205 = experiment: Antiproliferative activity against human COLO 205 cells assessed inhibition of cell growth incubated for 72 hrs by SRB assay; type: functional, cell-based; conditions: COLO 205, 72 h
[22] = Drug metabolism in rat urine assessed as metabolite MDA-205 formation at 4 mg/kg,iv measured after 24 hrs; type: ADME, organism-based; conditions: in vivo
MDA-MB-468 = experiment: Antiproliferative activity against human MDA-MB-468 cells assessed inhibition of cell growth incubated for 72 hrs by SRB assay; type: functional, cell-based; conditions: MDA-MB-468, 72 h
[23] = Toxicity in Beagle dog assessed as erythema at 3 to 18 mg/kg,iv measured upto 24 hrs; type: organism-based, Canis lupus familiaris; conditions: in vivo, dose 3-18 mg/kg
[24] = Toxicity in BALB/c mouse xenografted with human HCT-116 cells assessed as side effects at 10 mg/kg,iv administrated once per week for 3 weeks; type: organism-based; conditions: in vivo, 504 h
[25] = Drug concentration in rat plasma at 4 mg/kg,iv measured after 24 hrs; type: ADME, organism-based; conditions: in vivo
Procedure, shortened: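 Rats received 4 mg/kg iv. Parent drug and released docetaxel were assayed in tissues and plasma from the first sampling at 0.25 h to 24 h. The lower limit of quantitation was 200 ng/g.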

[26] = Prodrug conversion in mouse plasma implanted with mouse 4T1 cells assessed as MRT of docetaxel at 4 mg/kg,iv measured upto 72 hrs; type: ADME, organism-based; conditions: in vivo
[27] = AUC (0-t) in rat at 2 mg/kg,iv measured upto 24 hrs; type: ADME, organism-based; set-up: dose 2 mg/kg, time < 24 hrs, route iv; conditions: in vivo; procedure, shortened: as §1
[28] = Plasma protein binding in rat plasma incubated for 4 hrs; type: ADME, cell-free; conditions: read-out: PPB (converted)
[29] = MRT (0 to infinity) in rat at 8 mg/kg,iv measured upto 24 hrs; type: ADME, organism-based; conditions: in vivo
[30] = Volume of distribution at steady state in Beagle dog at 2 mg/kg,iv measured upto 24 hrs; type: ADME, organism-based, Canis lupus familiaris; conditions: in vivo, read-out: Vdss
MDA-MB-231 = experiment: Antitumor activity against human MDA-MB-231 cells xenografted with BALB/c mouse assessed as inhibition of tumor growth at 10 mg/kg,iv administrated once per week for 3 weeks; type: functional, organism-based; procedure, shortened: as §2

With `CC(=O)O[C@@]12CO[C@@H]1C[C@H](O)[C@@]1(C)C(=O)[C@H](O)C3=C(C)[C@@H](OC(=O)[C@H](O)[C@@H](NC(=O)OC(C)(C)C)c4ccccc4)C[C@@](O)([C@@H](OC(=O)c4ccccc4)[C@H]21)C3(C)C` [DOCETAXEL ANHYDROUS] the Activity (4T1 [1]) was “inactive”, the Activity (4T1 [2]) was “Active” and the Activity (4T1 [3]) was “Active”.
With `CC(=O)O[C@@]12CO[C@@H]1C[C@H](O)[C@@]1(C)C(=O)[C@H](O)C3=C(C)[C@@H](OC(=O)[C@H](OC(=O)CCC(=O)NCCCC[C@H](NC(=O)CC[C@@H](NC(=O)[C@H](C)NC(=O)/C=C/c4ccc(F)cc4Cl)C(N)=O)C(=O)O)[C@@H](NC(=O)OC(C)(C)C)c4ccccc4)C[C@@](O)([C@@H](OC(=O)c4ccccc4)[C@H]21)C3(C)C` the MRT [4] was 132 min, the Drug metabolism [5] was “Metabolite_Detected” and the dose excreted at 72 h [6] was 69.9%. For the same molecule, the Vd [7] was 0.073 L/kg, the half-life [8] was 10.6 min and the AUC(0-inf) [9] was 39400 ng·h/mL. For the same molecule, the AUC(0-t) at 24 h [10] was 13000 ng·h/mL, the inhibition in vivo at 20 mg/kg (4T1 [11]) was 57.2% and the Activity [12] was “Non-Toxic”. For the same molecule, the AUCt [13] was 81 µM·h, the Drug metabolism [14] was “Metabolite_Detected” and the IC50 (NCI-H522) was 16.3 nM. For the same molecule, the clearance [15] was 11.2 mL/min/kg, the Stability [16] was “Stable” and the clearance [17] was 6.66 mL/min/kg. For the same molecule, the Activity [18] was “Non-Toxic”, the LD [19] was 33 mg/kg and the half-life [20] was 93.6 min. The inhibition (NCI-H1975) was “Active”, the half-life [21] was 6.6 min and the IC50 (COLO 205) was 16.3 nM. For the same molecule, the Drug metabolism [22] was “Metabolite_Detected”, the IC50 (MDA-MB-468) was 16.3 nM and the Activity [23] was “Toxic”. For the same molecule, the Activity [24] was “Non-Toxic”, the Drug uptake [25] was 1% and the MRT [26] was 52.8 min. It also gave an AUC(0-t) at 24 h [27] of 5200 ng·h/mL, a fraction unbound at 4 h [28] of 0.007 and an MRT inf [29] of 33.1 min. For the same molecule, the Vd [30] was 0.083 L/kg and the inhibition (MDA-MB-231) was “Active”.
